In brackets after ≈: the same amount, converted by molar mass.
What was measured:
Leishmania donovani = test: Antileishmanial activity against axenic amastigote stage of Leishmania donovani […] after 72 hrs by alamar blue assay; assay type: functional, organism-based; conditions: MHOM/ET/67/L82, L6, 72 h
In short: (§1)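 In vitro screens of parasites and host cells: T. b. rhodesiense STIB900 trypomastigotes, T. cruzi Tulahuen C4 intracellular amastigotes, L. donovani MHOM-ET-67/L82 axenic amastigotes, P. falciparum K1 erythrocytic stage, and L6 rat skeletal myoblasts […] for toxicity. Values are means of two independent determinations.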

Plasmodium falciparum = test: Antimalarial activity against chloroquine and pyrimethamine-resistant Plasmodium falciparum […] assessed as [3H]-hypoxanthine incorporation after 48 hrs by liquid scintillation counting; assay type: functional, organism-based
In short: (§2)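 In vitro screens of parasites and host cells: T. b. rhodesiense STIB900 trypomastigotes, T. cruzi Tulahuen C4 intracellular amastigotes, L. donovani MHOM-ET-67/L82 axenic amastigotes, P. falciparum K1 erythrocytic stage, and L6 rat skeletal myoblasts […] for toxicity. […] Values are means of two independent determinations.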

[1] = tested on: Trypanosoma brucei rhodesiense; test: Antitrypanosomal activity against trypomastigotes of Trypanosoma brucei rhodesiense […] after 72 hrs by alamar blue assay; assay type: functional, organism-based; conditions: STIB 900, L6, 72 h; in short: as §2
L6 = test: Cytotoxicity against rat L6 cells after 72 hrs by alamar blue assay; assay type: cell-based; conditions: L6, 72 h; in short: as §2
Trypanosoma cruzi = test: Antitrypanosomal activity against intracellular amastigote stage of Trypanosoma cruzi Tulahuen C2C4 infected in rat L6 cells after 96 hrs by spectrophotometric analysis; assay type: functional, organism-based; conditions: Tulahuen C2C4, L6, 96 h; in short: as §1
[2] = Selectivity index, ratio of IC50 for rat L6 cells to IC50 for intracellular amastigote stage of Trypanosoma cruzi Tulahuen C2C4; assay type: toxicity, cell-based; conditions: read-out: Ratio IC50
In short: (§3)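 Selectivity index is calculated as the L6 myoblast IC50 divided by the IC50 against the respective parasite. Both IC50s are in µg/mL and are means of two independent determinations.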

[3] = Selectivity index, ratio of IC50 for rat L6 cells to IC50 for axenic amastigote stage of Leishmania donovani MHOM/ET/67/L82; assay type: toxicity, cell-based; conditions: read-out: Ratio IC50; in short: as §3
[4] = Selectivity index, ratio of IC50 for rat L6 cells to IC50 for trypomastigotes of Trypanosoma brucei rhodesiense STIB 900; assay type: toxicity, cell-based; conditions: read-out: Ratio IC50; in short: as §3
[5] = Selectivity index, ratio of IC50 for rat L6 cells to IC50 for chloroquine and pyrimethamine-resistant Plasmodium falciparum K1; assay type: toxicity, cell-based; conditions: read-out: Ratio IC50; in short: as §3

| SMILES | IC50 (Leishmania donovani) [µg/mL] | IC50 (Plasmodium falciparum) [µg/mL] | IC50 [1] [µg/mL] | IC50 (L6) [µg/mL] | IC50 (Trypanosoma cruzi) [µg/mL] | selectivity ratio [2] | selectivity ratio [3] | selectivity ratio [4] | selectivity ratio [5] |
| --- | --- | --- | --- | --- | --- | --- | --- | --- | --- |
| O=C(NC(=O)c1ccccc1O)c1ccc(C(F)(F)F)cc1 | 0.57 (≈ 1.84 µM) | 3.8 (≈ 12.3 µM) | 70 (≈ 226 µM) | 13 (≈ 42 µM) | 50 (≈ 162 µM) | – | – | – | – |
| Cc1ccc(C(=O)NC(=O)c2ccccc2O)cc1 | 3.2 (≈ 12.5 µM) | 1.4 (≈ 5.48 µM) | > 100 | 46 (≈ 180 µM) | 38 (≈ 149 µM) | 1.2 | 14 | < 0.46 | 33 |
| CC(C)c1ccc(C(=O)NC(=O)c2ccccc2O)cc1 | 1.3 (≈ 4.59 µM) | 1.5 (≈ 5.29 µM) | 65 (≈ 229 µM) | 19 (≈ 67.1 µM) | 2 (≈ 7.06 µM) | 9.5 | 14 | 0.29 | 12 |
| Nc1ccc(C(=O)NC(=O)c2ccccc2O)cc1 | 7.8 (≈ 30.4 µM) | 3.9 (≈ 15.2 µM) | 46 (≈ 180 µM) | 39 (≈ 152 µM) | 40 (≈ 156 µM) | 0.98 | 5 | 0.84 | 10 |
| COC(=O)CCC(=O)Nc1ccc(C(=O)NC(=O)c2ccccc2O)cc1 | 22 (≈ 59.4 µM) | 21 (≈ 56.7 µM) | > 50 | > 50 | > 50 | – | > 2.3 | – | > 2.4 |
| CC(C)(C)c1ccc(C(=O)NC(=O)c2ccccc2O)cc1 | 0.14 (≈ 0.471 µM) | 0.029 (≈ 0.0975 µM) | 61 (≈ 205 µM) | 2.3 (≈ 7.73 µM) | 6 (≈ 20.2 µM) | 0.38 | 17 | 0.038 | 80 |
| O=C(NC(=O)c1ccccc1O)c1ccc(-c2ccccc2)cc1 | 7.4 (≈ 23.3 µM) | 3.9 (≈ 12.3 µM) | 87 (≈ 274 µM) | > 100 | 7.7 (≈ 24.3 µM) | > 13 | > 14 | > 1.2 | > 26 |
| O=C(NC(=O)c1ccccc1O)c1ccc(F)cc1 | 1.6 (≈ 6.17 µM) | 1.5 (≈ 5.79 µM) | 64 (≈ 247 µM) | 38 (≈ 147 µM) | 51 (≈ 197 µM) | 0.75 | 23 | 0.6 | 25 |
| O=C(NC(=O)c1ccccc1O)c1ccc(OC(F)(F)F)cc1 | 5.3 (≈ 16.3 µM) | 22 (≈ 67.6 µM) | 65 (≈ 200 µM) | 84 (≈ 258 µM) | 72 (≈ 221 µM) | – | – | – | – |
| N#Cc1ccc(C(=O)NC(=O)c2ccccc2O)cc1 | 12 (≈ 45.1 µM) | 14 (≈ 52.6 µM) | > 100 | 55 (≈ 207 µM) | 100 (≈ 376 µM) | 0.55 | 4.7 | < 0.55 | 3.9 |
| CS(=O)(=O)c1ccc(C(=O)NC(=O)c2ccccc2O)cc1 | > 100 | 38 (≈ 119 µM) | > 100 | > 100 | 51 (≈ 160 µM) | > 2 | – | – | > 2.7 |
| O=C(NC(=O)c1ccccc1O)c1ccc([N+](=O)[O-])cc1 | 11 (≈ 38.4 µM) | 22 (≈ 76.9 µM) | > 100 | 53 (≈ 185 µM) | 56 (≈ 196 µM) | 0.94 | 4.9 | < 0.53 | 2.4 |
| COC(=O)c1ccc(C(=O)NC(=O)c2ccccc2O)cc1 | > 50 | 2.9 (≈ 9.69 µM) | > 50 | 42 (≈ 140 µM) | 20 (≈ 66.8 µM) | 2.1 | < 0.83 | < 0.83 | 14 |
| COc1ccc(C(=O)NC(=O)c2ccccc2O)cc1 | 1.7 (≈ 6.27 µM) | 1.6 (≈ 5.9 µM) | 50 (≈ 184 µM) | 39 (≈ 144 µM) | 31 (≈ 114 µM) | 1.3 | 23 | 0.78 | 24 |
| CCOc1ccc(C(=O)NC(=O)c2ccccc2O)cc1 | 0.45 (≈ 1.58 µM) | 1 (≈ 3.51 µM) | 60 (≈ 210 µM) | 17 (≈ 59.6 µM) | 4.1 (≈ 14.4 µM) | 4.1 | 37 | 0.28 | 17 |
| CCCCOc1ccc(C(=O)NC(=O)c2ccccc2O)cc1 | 0.94 (≈ 3 µM) | 0.26 (≈ 0.83 µM) | 55 (≈ 176 µM) | 13 (≈ 41.5 µM) | 11 (≈ 35.1 µM) | 1.2 | 14 | 0.23 | 50 |
| O=C(NC(=O)c1ccccc1O)c1ccc(OCc2ccccc2)cc1 | 1.5 (≈ 4.32 µM) | 4.1 (≈ 11.8 µM) | 62 (≈ 178 µM) | 64 (≈ 184 µM) | 4.4 (≈ 12.7 µM) | 15 | 42 | 1 | 16 |
| CN(C)c1ccc(C(=O)NC(=O)c2ccccc2O)cc1 | 18 (≈ 63.3 µM) | 0.49 (≈ 1.72 µM) | 81 (≈ 285 µM) | 54 (≈ 190 µM) | 37 (≈ 130 µM) | 1.4 | 3 | 0.66 | 110 |
| CCN(CC)c1ccc(C(=O)NC(=O)c2ccccc2O)cc1 | 0.91 (≈ 2.91 µM) | 0.005 (≈ 0.016 µM) | > 50 | 8.2 (≈ 26.3 µM) | 2.8 (≈ 8.96 µM) | – | – | – | – |
| O=C(NC(=O)c1ccccc1O)c1ccc(N2CCOCC2)cc1 | 16 (≈ 49 µM) | 0.18 (≈ 0.552 µM) | > 50 | > 50 | > 50 | – | > 3.1 | – | > 272 |
| O=C(CCCCCCC(=O)Nc1ccc(C(=O)NC(=O)c2ccccc2O)cc1)NO | > 100 | 3.5 (≈ 8.19 µM) | 65 (≈ 152 µM) | > 100 | 49 (≈ 115 µM) | > 2.1 | – | > 1.5 | > 29 |
| CCc1ccc(C(=O)Nc2n[nH]c3ccccc23)cc1 | 3 (≈ 11.3 µM) | 8.5 (≈ 32 µM) | 8.2 (≈ 30.9 µM) | 8.2 (≈ 30.9 µM) | 8.9 (≈ 33.5 µM) | – | – | – | – |
| CCc1ccc(-c2noc(-c3ccccc3O)n2)cc1 | – | 27 (≈ 101 µM) | 61 (≈ 229 µM) | > 100 | 39 (≈ 146 µM) | > 2.6 | > 1 | > 1.6 | > 3.7 |
| Nc1nc(N)nc(Nc2ccc([As]3SCC(CO)S3)cc2)n1 (centres undefined) [MELARSOPROL] | – | – | 0.005 | – | – | – | – | – | – |
